Screening results as filed in PubChem.
This is a sample that favours compounds with a hit; in the whole collection about 5.1% have one here.
STAT3 blocker = inhibitors of IL-6 induced STAT3 signaling; actives 0.89% (n = 190,000); inhibition, % at 5.5 µM; U3A cells, IL-6 STAT3-luciferase reporter, luminescence; host cell line lacks STAT1;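 active = inhibition above the mean inhibition across all screened compounds plus 3 SD, cut at about 44% in these data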;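 note: 0% = DMSO only wells and 100% = 100 µM nifuroxazide control wells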
NF-kB neuron act = compounds increasing NF-kB expression in human neuronal cells; NF-kB reporter expression; hits give high values; AID 1239; fold change at 12.5 µM; actives 1.6% (n = 190,000); in the data active = fold change above about 3.3
APP 5'UTR act = APP 5'UTR luciferase reporter activation; SH-SY5Y APP 5'UTR luciferase reporter, luminescence; zero percent = DMSO vehicle wells; activation, % at 2 µM; actives 1% (n = 190,000); AID 1276;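 active = activation above a set limit, based on mean plus 3 SD of controls, cut at about 140% in these data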
STAT1 act-1 = activators of IFN-gamma induced STAT1 signaling; AID 932; actives 2.6% (n = 200,000); activation (% of control), % at 5.5 µM; NIH 3T3 STAT1-luciferase reporter, luminescence; 100% = IFN-gamma alone, no compound;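 active = activation above the screen-wide mean activation plus 3 SD, cut at about 130% in these data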;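 note: raw ratio to IFN-gamma control signal so 100% means no change and 0% no light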
STAT1 blocker = inhibitors of IFN-gamma induced STAT1 signaling; NIH 3T3 STAT1-luciferase reporter, luminescence; inhibition, % at 5.5 µM; actives 0.35% (n = 200,000);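 active = inhibition above a set limit, the mean inhibition across all tested compounds plus 3 SD, cut at about 34% in these data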;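 note: 0% = IFN-gamma with DMSO and 100% = IFN-gamma with 300 µM nifuroxazide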
STAT3 act-1 = activators of IL-6 induced STAT3 signaling | U3A cells, IL-6 STAT3-luciferase reporter, luminescence; 100% = signal with IL-6 EC80 alone | activation (% of control), % at 5.6 µM | actives 0.91% (n = 190,000);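 active = activation above the screen-wide mean of compound activation plus 3 SD, cut at about 130% in these data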;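 note: 0% = background luminescence of wells with medium and substrate only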
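Material: human U3A cells carrying STAT3-luciferase construct. Measured by: reporter luminescence signal. Timing: compound 1 h, then IL-6 6 h at 37 °C.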
STAT3 act-2 = confirmation of STAT3 signaling activators | shares compounds with STAT3 act-1 | U3A STAT3-luciferase reporter, IL-6 potentiation, luminescence; U3A cells lack STAT1; 100 means same as IL-6 alone | potentiation (% of control), % at 5.7 µM | actives 64% (n = 1,200) | AID 1267;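 active = percent activation of the STAT3 luciferase reporter above a set limit taken from the earlier primary screen, cut at about 130% in these data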;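 note: 0% = background signal of medium plus substrate and 100% = median of IL-6 with DMSO wells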
NFkB act 2 = activates NF-kappaB, counter-screen to STAT3 activators; human cells, NF-kappaB reporter activation; shares compounds with STAT3 act-1; activation (% of control), % at 5.7 µM; actives 11% (n = 1,200); in the data active = activation above about 120%;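 note: reporter induced by TNF-alpha stimulation; 100% = median of stimulated DMSO wells and 0% = no signal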
STAT1 act-2 = STAT1 activation in STAT3 activator counter-screen. shares compounds with STAT3 act-1. NIH 3T3 STAT1-luciferase reporter, IFN-gamma, luminescence. activation (% of control), % at 5.7 µM. actives 13% (n = 1,200). AID 1318;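 active = activation above the solvent-only control well mean plus 3 SD, set per screening run, cut at about 120% in these data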;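 note: 100% = IFN-gamma with DMSO median signal so 100% means no change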
* hit, by the source's call; / = not tested or not shown.

SMILES	STAT3 blocker	NF-kB neuron act	APP 5'UTR act	STAT1 act-1	STAT1 blocker	STAT3 act-1	STAT3 act-2	NFkB act 2	STAT1 act-2
O=C(CCCn1cnc([N+](=O)[O-])n1)Nc1cccc2ccccc12	-35	1.1	-31	105	-6	138*	128	102	106
CCOC(=O)c1c(C)nc(C)c(C(=O)OCC)c1-c1ccccc1	-1	1	20	101	-1	106	/	/	/
CC(=O)Nc1ccc2oc(C)nc2c1	2	1.1	15	107	-9	100	/	/	/
COC(=O)c1c(NC(=O)CN2CCN(C(=O)c3ccco3)CC2)c2cc(C)ccc2n1C	-37	0.61	8	103	-3	139*	141*	99	97
CN1/C(=C\C=Nc2ccc3ccccc3c2)C(C)(C)c2ccccc21	-43	0.4	15	92	8	148*	119	105	94
N#C/C(=C(/O)COC(=O)CCc1ccc(S(=O)(=O)N2CCOCC2)cc1)c1nc2ccccc2[nH]1	-55	2.6	8	86	16	149*	144*	102	86
CCOC(=O)c1cnc2ccccc2c1Nc1cc(C(=O)O)ccc1C	5	1.1	-22	92	10	100	/	/	/
O=C(/C=C/c1ccco1)Nc1cccc2cccnc12	-18	1.6	25	125	-28	117	/	/	/
CCOC(=O)c1sc(N(Cc2ccccc2)C(=O)COC(=O)c2ccccc2O)nc1C	18	1.1	10	106	-7	86	/	/	/
O=C(c1cccc(F)c1)N1CCc2ccccc21	-53	1.3	-10	100	3	145*	125	103	97
O=C1CCCC/C1=C/Nc1cccc(C(F)(F)F)c1	12	1.3	-4	123	-27	98	/	/	/
CCOC(=O)C1C(c2ccccc2)C(C(=O)OCC)S(=O)(=O)C(CCN(CC)CC)S1(=O)=O (centres undefined)	-4	1.1	17	93	7	108	/	/	/
COc1ccc2c(c1)CCc1sc(NC(=O)c3ccco3)nc1-2	10	1.8	19	127	-30	99	/	/	/
Cc1ccc(-n2nc(C)c3c(-c4cccs4)c(C#N)c(N)nc32)cc1	-47	0.86	4	93	7	144*	124	99	103
CCc1ccccc1NC(=O)c1cnc2n(c1=O)CCS2	13	1.6	5	112	-13	93	/	/	/
Cc1ccc(NC(=S)Nc2ccc3cn[nH]c3c2)c(C)c1	-5	1.1	34	102	-4	105	/	/	/
COc1ccc(CCNC(=O)CSc2nc3[nH]ncc3c(=O)n2-c2ccc(C)c(Cl)c2)cc1OC	12	1	-2	100	0	96	/	/	/
CCOC(=O)C1=C(C)NC2=C(C(=O)CCC2)C1c1coc2ccccc2c1=O (centres undefined)	-44	0.9	2	100	0	145*	150*	101	102
C=CCn1c(SCc2csc(-c3ccc(C)cc3)n2)nnc1-c1ccccc1OC	-9	0.81	3	91	10	108	/	/	/
CCC(Oc1ccccc1)C(=O)N1CCN(C(=O)C(CC)Oc2ccccc2)CC1 (centres undefined)	8	1.2	22	100	0	98	/	/	/
O=C(Nc1ccccc1)Nc1cccc2cccnc12	-62	2.5	126	121	-23	150*	147*	136*	152*
CC(OC(=O)c1cccnc1SCc1cc(=O)n2ccccc2n1)c1ccccn1 (centres undefined)	-69	0.96	4	107	-7	153*	134*	100	99
O=C(O)CSc1c[nH]c2ccccc12	-49	1.1	-20	92	9	151*	121	104	96
OCCn1c(-c2ccc(F)cc2)csc1=Nc1ccccc1	4	1.5	16	108	-8	96	/	/	/
Nc1cc(=O)nc(SCC(=O)Nc2ccccc2Cl)n1-c1ccccc1	11	1	-26	104	-4	97	/	/	/
SMILES	STAT3 blocker	NF-kB neuron act	APP 5'UTR act	STAT1 act-1	STAT1 blocker	STAT3 act-1	STAT3 act-2	NFkB act 2	STAT1 act-2
O=C(c1ccc(-c2ccc(Cl)cc2)o1)N1CCN(c2ccc([N+](=O)[O-])cc2Cl)CC1	18	0.68	-6	93	7	91	/	/	/
Cc1[nH]c2ccccc2c1CN1CCc2ccccc2C1	-59	2.4	-5	102	-2	158*	132	97	86
CSCC[C@H](NC(=O)OC(C)(C)C)c1nnc(SCc2cccc(F)c2)o1	-42	0.86	6	105	-6	142*	100	112	109
CCOc1ccc(C(=O)c2cc([N+](=O)[O-])ccc2N2CCOCC2)cc1	-68	3.6*	-94	122	-25	166*	127	165*	132*
O=C(O)c1ccc(CNC(=O)c2ccc(C(F)(F)F)cc2)cc1	-50	1.2	3	109	-10	149*	168*	104	105
Cc1nc(COC(=O)c2cc(O)c3ccccc3c2O)cs1	-51	1	16	93	8	140*	127	100	89
CN(C)C(=O)COC(=O)/C=C/c1ccccc1[N+](=O)[O-]	-73	0.74	8	77	25	162*	143*	104	73
CCCCNC(=O)c1cc2c(-c3ccc(Cl)cc3)nn(C)c2s1	-36	0.92	-1	101	-2	138*	151*	111	105
COc1ccc(NC(=O)CC2C(=O)N(c3ccc(F)cc3)C(=S)N2NC(=O)c2ccccc2)cc1 (centres undefined)	-1	1.5	28	117	-19	100	/	/	/
CC(=O)n1c2c(c3ccccc31)OC(N)=C(C#N)C2c1cccc(Cl)c1Cl (centres undefined)	-48	0.98	-6	96	4	141*	141*	104	89
CC1=C(C(=O)OCC2CCCO2)C(c2coc3ccccc3c2=O)C2=C(CCCC2=O)N1 (centres undefined)	-36	0.98	10	107	-7	143*	161*	102	108
CCOc1ccc(C(=O)/C=C/Nc2ccc(S(=O)(=O)Nc3onc(C)c3C)cc2)cc1	-12	1.6	4	107	-5	107	/	/	/
COc1ccccc1C(=O)Nc1cc2cc(Br)ccc2oc1=O	-44	1.2	3	104	-4	137*	138*	114	134*
